The target of experiment [1] is Fibroblast growth factor receptor 3 (Homo sapiens, UniProt P22607). Put plainly: Inhibitory activity against Fibroblast growth factor receptor 3. The essentials: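 Commercially supplied FGFR3 enzyme. Value is the IC50 for inhibition of kinase activity.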
Experiment [2] has as its target Mast/stem cell growth factor receptor Kit (Homo sapiens, UniProt P10721). The experiment in a line: Inhibitory concentration against c-Kit wild type expressed in recombinant baculovirus.
The target of experiment [3] is Mast/stem cell growth factor receptor Kit (Homo sapiens, UniProt P10721, D816V). The experiment in a line: Inhibitory concentration against c-Kit D816V type expressed in recombinant baculovirus. Put shortly:
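Recombinant c-Kit D816V expressed in baculovirus-infected High Five cells (MOI 10, harvested 90 h), purified by ion exchange then Ni affinity chromatography. ELISA on poly-Glu/Tyr (1:4)-coated wells; 10 nM final enzyme in 10 mM MgCl2, 1 mM MnCl2, 1 mM vanadate, 20 mM HEPES pH 7.3, BSA; 15 min at 25 °C, EDTA stop. Anti-phosphotyrosine-HRP detection, OPD, absorbance 492 nm; IC50 from inhibition.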

This note sets out measurements from ChEMBL document CHEMBL1141098, “Molecular modeling of wild-type and D816V c-Kit inhibition based on ATP-competitive binding of ellipticine derivatives to tyrosine kinases” (J Med Chem, 2005).

SMILES strings stand for the structures.

Sequence of Fibroblast growth factor receptor 3 (P22607 whole entry): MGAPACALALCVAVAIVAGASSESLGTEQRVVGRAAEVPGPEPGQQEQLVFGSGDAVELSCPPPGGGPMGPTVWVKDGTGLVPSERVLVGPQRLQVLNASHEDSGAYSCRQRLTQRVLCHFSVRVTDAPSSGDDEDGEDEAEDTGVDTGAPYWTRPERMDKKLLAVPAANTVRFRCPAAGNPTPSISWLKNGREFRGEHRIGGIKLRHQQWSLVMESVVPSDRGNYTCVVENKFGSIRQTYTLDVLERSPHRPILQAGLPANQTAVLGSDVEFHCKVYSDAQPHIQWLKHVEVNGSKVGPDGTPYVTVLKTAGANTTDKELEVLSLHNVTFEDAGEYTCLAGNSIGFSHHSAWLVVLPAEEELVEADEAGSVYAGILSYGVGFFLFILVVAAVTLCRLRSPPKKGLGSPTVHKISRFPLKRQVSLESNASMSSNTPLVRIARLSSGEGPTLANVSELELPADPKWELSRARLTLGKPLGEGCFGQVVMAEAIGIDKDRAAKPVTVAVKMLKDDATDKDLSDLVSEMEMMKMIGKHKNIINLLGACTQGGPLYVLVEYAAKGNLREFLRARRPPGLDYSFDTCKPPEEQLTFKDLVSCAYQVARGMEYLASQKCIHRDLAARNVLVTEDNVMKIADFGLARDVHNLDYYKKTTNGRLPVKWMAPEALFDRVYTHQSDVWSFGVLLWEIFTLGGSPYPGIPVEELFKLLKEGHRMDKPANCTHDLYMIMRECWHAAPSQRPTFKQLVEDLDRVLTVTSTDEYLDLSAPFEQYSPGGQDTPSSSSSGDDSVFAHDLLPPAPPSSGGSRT
Sequence of Mast/stem cell growth factor receptor Kit (Homo sapiens, UniProt P10721) (P10721 whole entry): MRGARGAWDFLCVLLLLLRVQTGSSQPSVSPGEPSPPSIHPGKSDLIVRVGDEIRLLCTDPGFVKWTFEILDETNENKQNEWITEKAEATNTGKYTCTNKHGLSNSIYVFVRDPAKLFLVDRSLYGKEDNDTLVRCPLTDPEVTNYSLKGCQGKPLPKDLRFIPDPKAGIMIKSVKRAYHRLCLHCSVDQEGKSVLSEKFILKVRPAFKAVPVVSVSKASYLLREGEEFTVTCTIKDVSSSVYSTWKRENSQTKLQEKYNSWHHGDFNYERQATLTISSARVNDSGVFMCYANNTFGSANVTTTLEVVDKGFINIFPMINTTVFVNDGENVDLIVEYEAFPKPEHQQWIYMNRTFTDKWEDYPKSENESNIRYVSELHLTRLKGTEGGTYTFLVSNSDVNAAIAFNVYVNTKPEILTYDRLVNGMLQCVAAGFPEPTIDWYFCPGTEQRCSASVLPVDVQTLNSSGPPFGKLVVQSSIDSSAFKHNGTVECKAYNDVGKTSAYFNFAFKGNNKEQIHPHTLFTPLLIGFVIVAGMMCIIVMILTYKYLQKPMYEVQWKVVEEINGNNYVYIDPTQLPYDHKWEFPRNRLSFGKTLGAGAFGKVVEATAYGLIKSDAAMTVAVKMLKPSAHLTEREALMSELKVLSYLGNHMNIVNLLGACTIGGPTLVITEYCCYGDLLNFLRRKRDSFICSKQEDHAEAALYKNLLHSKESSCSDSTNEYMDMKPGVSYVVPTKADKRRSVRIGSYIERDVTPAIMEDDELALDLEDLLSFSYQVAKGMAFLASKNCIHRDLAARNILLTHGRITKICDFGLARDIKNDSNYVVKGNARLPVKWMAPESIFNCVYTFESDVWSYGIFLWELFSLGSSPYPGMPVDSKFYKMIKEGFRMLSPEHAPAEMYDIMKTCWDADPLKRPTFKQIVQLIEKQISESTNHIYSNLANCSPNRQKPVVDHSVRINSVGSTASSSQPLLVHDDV
Sequence of Mast/stem cell growth factor receptor Kit (Homo sapiens, UniProt P10721, D816V) (P10721 26-976 D816V limits assumed): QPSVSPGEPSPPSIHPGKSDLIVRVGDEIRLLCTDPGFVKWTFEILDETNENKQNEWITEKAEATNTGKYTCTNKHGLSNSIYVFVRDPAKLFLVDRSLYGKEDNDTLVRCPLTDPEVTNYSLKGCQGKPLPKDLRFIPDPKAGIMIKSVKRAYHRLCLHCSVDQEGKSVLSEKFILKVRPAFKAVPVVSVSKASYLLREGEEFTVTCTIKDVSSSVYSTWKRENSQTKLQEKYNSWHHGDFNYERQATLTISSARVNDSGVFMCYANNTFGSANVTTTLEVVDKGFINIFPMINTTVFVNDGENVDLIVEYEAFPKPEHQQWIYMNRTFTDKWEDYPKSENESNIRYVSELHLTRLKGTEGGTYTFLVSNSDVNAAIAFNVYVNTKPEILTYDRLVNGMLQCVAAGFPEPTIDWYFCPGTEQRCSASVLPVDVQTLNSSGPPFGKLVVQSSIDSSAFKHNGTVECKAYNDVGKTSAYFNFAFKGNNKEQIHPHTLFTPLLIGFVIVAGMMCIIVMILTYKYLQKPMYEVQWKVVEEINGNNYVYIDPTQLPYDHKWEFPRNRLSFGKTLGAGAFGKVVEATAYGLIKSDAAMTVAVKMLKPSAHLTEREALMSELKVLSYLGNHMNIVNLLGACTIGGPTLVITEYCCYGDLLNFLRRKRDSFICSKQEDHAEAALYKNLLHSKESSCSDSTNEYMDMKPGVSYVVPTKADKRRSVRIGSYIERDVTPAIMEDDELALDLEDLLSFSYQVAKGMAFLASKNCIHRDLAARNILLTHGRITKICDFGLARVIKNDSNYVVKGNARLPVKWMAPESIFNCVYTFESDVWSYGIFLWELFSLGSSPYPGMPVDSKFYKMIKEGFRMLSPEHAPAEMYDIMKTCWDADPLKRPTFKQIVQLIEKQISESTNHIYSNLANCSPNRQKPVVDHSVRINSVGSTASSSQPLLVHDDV

In the case of `Cc1c2cc[n+](C)cc2c(C)c2c1[nH]c1ccc(O)cc12`, the results for the IC50 in experiment [1], in experiment [2] and in experiment [3] were 500 nM, 400 nM and 400 nM, respectively.

Turning to `Cc1c2ccncc2c(C)c2c1[nH]c1ccc(Br)cc12`, the IC50 in experiment [2] and in experiment [3] was more than 10000 nM each time.

On to `CCN(CC)CC[n+]1ccc2c(C)c3[nH]c4ccc(O)cc4c3c(C)c2c1`, for which the IC50 in experiment [2] is 450 nM; in experiment [3], 300 nM.

In the case of `CCN(CC)CCCNc1nccc2c(C)c3[nH]c4ncccc4c3cc12`, the IC50 in experiment [2] worked out at 2300 nM; in experiment [3], 1900 nM.

Consider `COc1ccc2[nH]c3c(C)c4ccncc4c(C)c3c2c1`, for which the IC50 in experiment [2] was 800 nM; in experiment [3], 600 nM.

Regarding `Cc1c2ccncc2c(C)c2c1[nH]c1ccc(O)cc12`, the IC50 in experiment [1], in experiment [2] and in experiment [3] was 400 nM each time.

Turning to `CCN(CC)CCCNc1nccc2c(C)c3[nH]c4ccc(OC)cc4c3cc12`, the IC50 in experiment [2] worked out at 2500 nM; in experiment [3], 2000 nM.

As to `CCN(CC)CCCNc1nccc2c(C)c3[nH]c4ccc(O)cc4c3c(C)c12`, the figures for the IC50 in experiment [2] and in experiment [3] were 1400 nM and 1200 nM, respectively.

Take `CCN(CC)CCCNc1nccc2c(C)c3c(c(C)c12)c1cc(O)ccc1n3C`: the values for the IC50 in experiment [1], in experiment [2] and in experiment [3] were 1400 nM, 2500 nM and 3600 nM, respectively.

As to `Cc1c2ccncc2c(C)c2c1[nH]c1ccccc12` [ELLIPTECINE], the IC50 in experiment [2] and in experiment [3] was more than 10000 nM each time.
